Calls of active or inactive are those of the source. The calls are words filed in the database; no cut-off is given here.
What was measured:
[1] = tested on: Enterococcus faecalis; assay: Antimicrobial activity against Enterococcus faecalis at 50 uM; format: functional, organism-based
[2] = tested on: Pseudomonas aeruginosa; assay: Antimicrobial activity against Pseudomonas aeruginosa at 50 uM; format: functional, organism-based
[3] = target: T1, Tyrosine-protein phosphatase non-receptor type 2 (Homo sapiens) (UniProt P17706); assay: Inhibition of TCPTP at 1 uM relative to control; design: scale not given: the % may be the effect or the level left
T1 sequence (whole entry): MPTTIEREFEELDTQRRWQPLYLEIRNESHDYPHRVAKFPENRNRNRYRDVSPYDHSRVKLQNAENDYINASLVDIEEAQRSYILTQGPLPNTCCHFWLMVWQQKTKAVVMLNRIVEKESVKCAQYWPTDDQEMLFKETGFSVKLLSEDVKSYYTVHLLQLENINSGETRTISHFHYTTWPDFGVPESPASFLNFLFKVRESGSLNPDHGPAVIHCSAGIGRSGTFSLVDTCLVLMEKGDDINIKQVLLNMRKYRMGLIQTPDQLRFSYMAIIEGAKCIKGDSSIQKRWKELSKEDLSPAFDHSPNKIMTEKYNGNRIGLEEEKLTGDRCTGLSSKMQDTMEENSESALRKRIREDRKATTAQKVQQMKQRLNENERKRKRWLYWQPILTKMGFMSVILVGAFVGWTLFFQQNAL
How it was run: (§1)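 Commercial phosphatase. pNPP dephosphorylation with 2 mM pNPP in 50 mM sodium acetate pH 5.5, 0.5 mg/mL BSA, 0.5 mM dithiothreitol, at 30 °C. Reactions stopped within the linear phase. Activity expressed as percent of the control without inhibitor. Mean of three separate enzyme preparations, each assayed in duplicate, ± S.D.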

[4] = organism: Bos taurus; assay: Inhibition of calf intestinal alkaline phosphatase at 1 uM relative to control; design: scale not given: the % may be the effect or the level left
How it was run: (§2)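 Commercial enzyme acting on 2 mM pNPP in 50 mM sodium acetate with 0.5 mg/mL BSA and 0.5 mM DTT, at 30 °C, linear phase. pH 7 for CIP; pH 5.5 plus 2 mM Mn2+ for λPP. Percent of the no-inhibitor control. Three enzyme preparations, each in duplicate, ± S.D.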

[5] = tested on: Mycolicibacterium smegmatis; assay: Antimicrobial activity against Mycobacterium smegmatis at 100 uM; format: functional, organism-based
[6] = tested on: Candida albicans; assay: Antimicrobial activity against Candida albicans at 50 uM; format: functional, organism-based
[7] = tested on: Proteus vulgaris; assay: Antimicrobial activity against Proteus vulgaris at 100 uM; format: functional, organism-based
[8] = tested on: Mycolicibacterium smegmatis; assay: Antimicrobial activity against Mycobacterium smegmatis at 50 uM; format: functional, organism-based
[9] = tested on: Proteus vulgaris; assay: Antimicrobial activity against Proteus vulgaris at 50 uM; format: functional, organism-based
[10] = tested on: Staphylococcus aureus; assay: Antimicrobial activity against Staphylococcus aureus at 50 uM; format: functional, organism-based
[11] = tested on: Escherichia coli; assay: Antimicrobial activity against Escherichia coli at 50 uM; format: functional, organism-based
[12] = tested on: Escherichia coli; assay: Antimicrobial activity against Escherichia coli at 100 uM; format: functional, organism-based
[13] = Inhibition of protein tyrosine phosphatase CD45 domain at 1 uM relative to control; design: scale not given: the % may be the effect or the level left; how it was run: as §1
[14] = tested on: Staphylococcus aureus; assay: Antimicrobial activity against Staphylococcus aureus at 100 uM; format: functional, organism-based
[15] = tested on: Pseudomonas aeruginosa; assay: Antimicrobial activity against Pseudomonas aeruginosa at 100 uM; format: functional, organism-based
[16] = tested on: Enterococcus faecalis; assay: Antimicrobial activity against Enterococcus faecalis at 100 uM; format: functional, organism-based
[17] = tested on: Curvularia; assay: Antimicrobial activity against Curvularia sp. at 50 uM; format: functional, organism-based
[18] = Inhibition of protein tyrosine phosphatase alpha D1D2 domain at 1 uM relative to control; design: scale not given: the % may be the effect or the level left
How it was run: (§3)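 Bacterially expressed, purified PTPα or PTPε. pNPP (2 mM) dephosphorylation in 50 mM sodium acetate pH 5.5 with 0.5 mg/mL BSA and 0.5 mM DTT, at 30 °C, stopped during the linear phase. Percent activity relative to the uninhibited control. Average of three enzyme preparations, each run in duplicate, ± S.D.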

[19] = tested on: Curvularia; assay: Antimicrobial activity against Curvularia sp. at 100 uM; format: functional, organism-based
[20] = tested on: Candida albicans; assay: Antimicrobial activity against Candida albicans at 100 uM; format: functional, organism-based
[21] = Inhibition of protein tyrosine phosphatase epsilon D1D2 domain at 1 uM relative to control; design: scale not given: the % may be the effect or the level left; how it was run: as §3
[22] = target: T2, Serine/threonine-protein phosphatase (Enterobacteria phage lambda) (UniProt P03772); assay: Inhibition of enterobactera phage lambda PP at 1 uM relative to control; design: scale not given: the % may be the effect or the level left; how it was run: as §2
T2 sequence (whole entry): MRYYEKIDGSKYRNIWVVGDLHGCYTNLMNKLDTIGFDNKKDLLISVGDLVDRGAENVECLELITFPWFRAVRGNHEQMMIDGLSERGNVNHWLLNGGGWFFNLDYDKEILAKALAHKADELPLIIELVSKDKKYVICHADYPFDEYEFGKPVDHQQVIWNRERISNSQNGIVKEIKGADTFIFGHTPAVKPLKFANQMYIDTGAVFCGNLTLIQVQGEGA

[23] = tested on: Yersinia sp.; assay: Inhibition of Yersinia sp. protein tyrosine phosphatase yop at 1 uM relative to control; design: scale not given: the % may be the effect or the level left; how it was run: as §1
[24] = Inhibition of protein tyrosine phosphatase LAR-D1 domain at 1 uM relative to control; design: scale not given: the % may be the effect or the level left; how it was run: as §1

Row | Compound | Activity [3] | Activity [4] | Activity [13] | Activity [18] | Activity [21] | Activity [22] | Activity [23] | Activity [24] | also measured
1 | Cn1nc2c(nc1=O)c(=O)n(C)c(=O)n2C | 34% | 100% | 15% | 17% | 17% | 48% | 10% | 17% | Activity [1]: inactive; Activity [2]: inactive; Activity [5]: inactive; Activity [6]: inactive; Activity [7]: inactive; Activity [8]: inactive; Activity [9]: inactive; Activity [10]: inactive; Activity [11]: inactive; Activity [12]: inactive; Activity [14]: inactive; Activity [15]: inactive; Activity [16]: inactive; Activity [17]: inactive; Activity [19]: inactive; Activity [20]: inactive
2 | Cn1nc2c(nc1=O)n(C)c(=O)n2C | 99% | 99% | 96% | 98% | 99% | 100% | 95% | 97% | 
